Source: ChEMBL document CHEMBL1144602, “Synthesis and in vitro binding studies of substituted piperidine naphthamides. Part I: Influence of the substitution on the basic nitrogen and the position of the amide on the affinity for D2L, D4.2, and 5-HT2A receptors” (Bioorg Med Chem Lett, 2007)
pKi: −log10 of the molar value.

What was measured:
[1] = molecular target: T1, D(4) dopamine receptor (Homo sapiens) (UniProt P21917); test: Displacement of [3H]nemonapride from human cloned dopamine D4.2 receptor at 1 uM
T1 sequence (whole entry): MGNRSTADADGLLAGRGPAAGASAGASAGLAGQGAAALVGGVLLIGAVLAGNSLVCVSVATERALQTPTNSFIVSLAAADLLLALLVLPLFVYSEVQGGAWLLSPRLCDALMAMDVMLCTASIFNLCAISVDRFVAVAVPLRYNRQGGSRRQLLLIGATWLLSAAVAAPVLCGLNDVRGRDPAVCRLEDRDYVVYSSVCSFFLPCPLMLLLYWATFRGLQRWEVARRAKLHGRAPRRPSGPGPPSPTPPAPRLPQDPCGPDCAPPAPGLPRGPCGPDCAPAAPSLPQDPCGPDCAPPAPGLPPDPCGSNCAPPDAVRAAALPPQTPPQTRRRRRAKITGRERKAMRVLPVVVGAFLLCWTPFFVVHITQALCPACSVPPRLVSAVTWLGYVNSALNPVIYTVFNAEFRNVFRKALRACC
Method in brief: (§1)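 Single-point screen at 1 µM, reported as percent inhibition of radioligand binding: [3H]ketanserin at native rat 5-HT2A, [3H]nemonapride at human D4.2, [3H]spiperone at human D2L.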

[2] = molecular target: T2, D(2) dopamine receptor (Homo sapiens, UniProt P14416); test: Displacement of [3H]spiperone from human cloned dopamine D2L receptor at 1 uM; method in brief: as §1
T2 sequence (P14416 whole entry): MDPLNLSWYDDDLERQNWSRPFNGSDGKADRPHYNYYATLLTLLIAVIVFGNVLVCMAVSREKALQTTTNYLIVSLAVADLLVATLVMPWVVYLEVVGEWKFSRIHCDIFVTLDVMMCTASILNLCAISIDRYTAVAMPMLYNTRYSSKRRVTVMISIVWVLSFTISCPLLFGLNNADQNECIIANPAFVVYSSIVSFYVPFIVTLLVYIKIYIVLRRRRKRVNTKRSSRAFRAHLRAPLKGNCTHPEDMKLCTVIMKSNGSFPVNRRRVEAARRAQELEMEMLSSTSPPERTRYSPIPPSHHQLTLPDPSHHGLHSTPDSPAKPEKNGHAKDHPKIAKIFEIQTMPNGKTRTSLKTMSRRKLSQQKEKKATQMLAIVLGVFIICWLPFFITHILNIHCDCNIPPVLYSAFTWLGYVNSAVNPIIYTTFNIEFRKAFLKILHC

[3] = molecular target: T3, D(4) dopamine receptor (Homo sapiens, UniProt P21917); test: Displacement of [3H]nemonapride from human cloned dopamine D4.2 receptor
T3 sequence (P21917 whole entry): T1 sequence (whole entry)
Method in brief: (§2)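 Radioligands were [3H]ketanserin for native rat 5-HT2A, [3H]nemonapride for cloned human D4.2 and [3H]spiperone for cloned human D2L. Ki was determined only for compounds giving >50% inhibition in a 1 µM screen. Values are mean ± SD, n ≥ 2 unless noted.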

[4] = molecular target: 5-hydroxytryptamine receptor 2A (Rattus norvegicus) (UniProt P14842); test: Displacement of [3H]ketanserin from rat cloned 5HT2A receptor at 1 uM
5-hydroxytryptamine receptor 2A (Rattus norvegicus), sequence (P14842 whole entry): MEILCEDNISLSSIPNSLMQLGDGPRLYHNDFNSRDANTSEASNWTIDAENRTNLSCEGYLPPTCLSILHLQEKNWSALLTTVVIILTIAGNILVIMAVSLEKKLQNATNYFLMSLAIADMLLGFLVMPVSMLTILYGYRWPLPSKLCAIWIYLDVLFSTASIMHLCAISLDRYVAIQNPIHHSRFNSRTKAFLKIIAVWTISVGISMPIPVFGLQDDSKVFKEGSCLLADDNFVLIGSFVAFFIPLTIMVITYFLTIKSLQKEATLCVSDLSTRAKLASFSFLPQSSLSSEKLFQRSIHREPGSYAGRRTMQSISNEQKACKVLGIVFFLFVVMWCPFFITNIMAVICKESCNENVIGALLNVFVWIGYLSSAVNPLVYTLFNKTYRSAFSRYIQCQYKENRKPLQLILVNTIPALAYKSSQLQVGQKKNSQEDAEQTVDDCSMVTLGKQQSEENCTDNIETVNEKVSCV

[5] = molecular target: T2, D(2) dopamine receptor; test: Displacement of [3H]spiperone from human cloned dopamine D2L receptor; method in brief: as §2

Row | SMILES | Activity [1] [%] | Activity [2] [%] | pKi [3] | Activity [4] [%] | pKi [5]
1 | O=C(NC1CCN(CC[C@H](O)c2ccccc2)CC1)c1cccc2ccccc12 | 45 | 0 | – | – | –
2 | O=C(NC1CCN(CCCCc2ccccc2)CC1)c1ccc2ccccc2c1 | – | 22 | 6.55 | – | –
3 | O=C(c1ccc2ccccc2c1)N1CCC(NCC[C@H](O)c2ccccc2)CC1 | 49 | – | – | – | –
4 | O=C(NC1CCN(CCCCc2ccccc2)CC1)c1cccc2ccccc12 | – | 18 | 6.44 | – | –
5 | O=C(c1ccc2ccccc2c1)N1CCC(NCCc2ccccc2)CC1 | – | 0 | 6.68 | 50 | –
6 | O=C(NC1CCN(Cc2ccccc2)CC1)c1ccc2ccccc2c1 | – | – | 7.96 | – | < 6.00
7 | O=C(c1ccc2ccccc2c1)N1CCC(NCCCc2ccccc2)CC1 | – | 0 | 6.65 | 41 | –
8 | CC(c1ccccc1)N1CCC(NC(=O)c2cccc3ccccc23)CC1 (centres undefined) | 21 | 11 | – | – | –
9 | O=C(c1ccc2ccccc2c1)N1CCC(NCc2ccccc2)CC1 | – | 0 | 6.78 | 8 | –
10 | O=C(NC1CCN(CCc2ccccc2)CC1)c1cccc2ccccc12 | – | 3 | 6.64 | – | –
11 | O=C(NC1CCN(Cc2ccccc2)CC1)c1cccc2ccccc12 | – | – | 6.79 | – | < 6.00
12 | O=C(c1cccc2ccccc12)N1CCC(NCc2ccccc2)CC1 | 1 | 0 | – | 10 | –
13 | O=C(NC1CCN(CCCc2ccccc2)CC1)c1cccc2ccccc12 | – | 9 | 7.15 | – | –
14 | O=C(c1cccc2ccccc12)N1CCC(NCCc2ccccc2)CC1 | 16 | 0 | – | – | –
15 | O=C(NC1CCN(CCc2ccccc2)CC1)c1ccc2ccccc2c1 | – | 7 | 6.86 | – | –
16 | O=C(c1cccc2ccccc12)N1CCC(NCCCc2ccccc2)CC1 | 52 | 0 | – | 35 | –
17 | CC(c1ccccc1)N1CCC(NC(=O)c2ccc3ccccc3c2)CC1 (centres undefined) | – | – | 7.54 | – | –
18 | O=C(NC1CCN(CCCc2ccccc2)CC1)c1ccc2ccccc2c1 | – | 13 | 7.20 | – | –
